Values without a mark were called inactive. Results filed as inconclusive are left out. The source made the active and inactive calls.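 Rule for the calls, unless noted: active = inhibition over a set limit, the all-compound mean plus 3 SD, in both replicate runs; inconclusive = over that limit in just one replicate run; inactive = at or under that limit in both runs.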

By viability is commonly meant a read-out of living cells in per cent, often relative to untreated cells. The inhibition is the change of the read-out against control, counted positive when it falls.

Assay [1] is described as follows: OD615 S. cerevisiae growth inhibition, permissive medium, pilot counter-assay, permissive growth control for S. cerevisiae lifespan shortening project (AID 705;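 active = growth inhibition above 25% in both replicates, a cutoff set 3 SD above the mean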). Particulars: OD615, 24 h, at 10 µM, active compounds read high. The method in brief: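 Material: engineered DeaD yeast; compound dosing: one dose 10 µM, DMSO 0.25% final; measure: yeast growth inhibition indicated by reduced 24 h OD615; detection: OD615 turbidity read; incubation: cells pre-grown 4 h, then 24 h compound exposure, 30 °C humidified; medium: permissive synthetic complete medium with raffinose and galactose carbon sources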

The nature of assay [2]: Restrictive medium S. cerevisiae growth inhibition, OD615, pilot screen of yeast lifespan reduction project, restrictive growth control (AID 706;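 active = growth inhibition above a set limit, 3 SD over mean compound inhibition, in both replicates, cut at about 43% in these data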;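 note: modified DeaD lifespan yeast strain shifted to restrictive glucose medium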). The settings on record: OD615, 48 h, at 10 µM, active compounds read high. The procedure, abridged:
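material = engineered S. cerevisiae DeaD strain | medium = glucose-based CSMM-D restrictive medium | times = 4 h pre-incubation, 48 h exposure at 30 °C | technique = OD615 absorbance reading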

Assay [3] in a line: viability gain of MRP-1-high H69AR cells under doxorubicin, pilot screen, MRP-1 activator project, CellTiter-Glo, duplicate (AID 807;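 active = viability increase at or above a cutoff of the median across tested compounds plus 3 SD, cut at about 8.5% in these data, passing the limit was not always enough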;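 note: compound pretreatment 18-22 h then 72 h combined with doxorubicin; 0% = doxorubicin alone and 100% = vehicle without doxorubicin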). Particulars: H69AR viability with doxorubicin, CellTiter-Glo luminescence; at 10 µM; active compounds read high. Background: Cellular ATP, detected with luciferase, serves as a proxy for viable cell number.
A short description of assay [4]: growth suppression of beta-catenin knockout HCT116, pilot screen, human colon tumor cells (AID 823;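 active = cell viability at or below a set limit in both duplicate runs, the limit being the all-compound median minus 4 SD, cut at about 23% in these data, passing the limit was not always enough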;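 note: 0% = wells killed by 20 µM Hyamine and 100% = untreated DMSO cell wells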). Particulars: CellTiter-Glo, 60 h, at 10 µM, active compounds read low.
Assay [5] in a line: growth suppression of PTEN-deleted HCT116, pilot screen, cell-based, HCT116 clonal line, CellTiter-Glo (AID 824;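 active = viability at or below 27.92% in each of two runs, the all-compound median minus 4 SD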;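 note: 0% = 20 µM Hyamine control and 100% = vehicle cell control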). The settings on record: 60 h, at 10 µM, active compounds read low.
Assay [6] can be described thus: inhibitors of the yeast RAM network, pilot screen, dse1pr::URA3 reporter, 5-FOA selection (AID 869).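 Note: 0% = DMSO wells with no growth and 100% = 10 µM 1-NA-PP1 with full growth; RAM network block rescues cells from 5-FOA so hits raise OD615 growth.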 The settings on record: S. cerevisiae dse1pr::URA3 5-FOA growth, OD615, 2 d; at 10 µM; active compounds read high; strain carries analog-sensitive mutant Cbk1 kinase.
Assay [7] is described as follows: RAM signaling pathway blockade in yeast – S. cerevisiae, Pdr1DBD-CYC8 efflux-inhibited sensitized strain, primary screen (AID 1298;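 active = RAM network inhibition above 8.4% in each of two replicates, 3 SD over the compound average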;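 note: 0% = DMSO untreated cells without growth and 100% = 10 µM 1-NA-PP1 full growth; higher means more yeast growth rescued from 5-FOA killing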). Particulars: S. cerevisiae cbk1-as DSE1-URA3 strain, 5-FOA growth OD615, 2 d; at 50 µM; active compounds read high.

With `O=C(CSc1nnc(C2COc3ccccc3O2)o1)N1CCCCC1` (stereo not drawn), the growth inhibition in assay [1] was -7.62%; in assay [2], 2.56%. Besides, the viability increase in assay [3] was -0.36%. In addition, the viability is 98.7% in assay [4] and 105% in assay [5]. Further, the inhibition in assay [6] is -0.035%. Besides, in assay [7], the RAM network inhibition was 0.97%.

Regarding `CCOc1ccc(N(CC(=O)NCCCOC)S(C)(=O)=O)cc1`, the growth inhibition is 4.66% in assay [1] and 3.23% in assay [2]. Besides, the viability increase in assay [3] was -2.35%. The viability in assay [4] was 98.9%; in assay [5] it was 101%. Besides, the inhibition in assay [6] is 0.95%. Also, in assay [7], the RAM network inhibition is 2.73%.

For the compound `Cc1ccc(C)c(NC(=O)C2CC=CCC2C(=O)O)c1` (stereo not drawn), the growth inhibition in assay [1] is 3.24%; in assay [2], 5.03%. The viability increase in assay [3] was -0.5%. Also, the viability is 101% in assay [4] and 104% in assay [5]. The inhibition in assay [6] was 1.96%. For the same compound, in assay [7], the RAM network inhibition was 4.68%.

In the case of `COC(=O)C1C(=O)c2c([nH]c(C(=O)OC3CCCCCC3)c2C)CC1C` (stereo not drawn), the growth inhibition in assay [1] is 1.09%; in assay [2] it was 2.59%. In addition, in assay [3], the viability increase was -2.6%. Besides, the figures for the viability in assay [4] and in assay [5] were 102% and 91.1%, respectively. Moreover, the inhibition in assay [6] was 1.3%. In addition, the RAM network inhibition in assay [7] was 3.01%.

For `Cc1nnc(SCCn2c(N3CCCC(C)C3)nc3c2c(=O)n(C)c(=O)n3C)s1` (stereo not drawn), the values for the growth inhibition in assay [1] and in assay [2] were -11.4% and -13.6%, respectively. Further, in assay [3], the viability increase was -3.23%. For the same compound, the viability in assay [4] is 94.2%; in assay [5], 97.2%. Also, the inhibition in assay [6] was 2.31%. The RAM network inhibition in assay [7] was 1.84%.

Consider `Cn1c(=O)oc2cc(S(=O)(=O)N3CCCC(C(=O)NCc4cccs4)C3)ccc21` (stereo not drawn), for which the growth inhibition in assay [1] was 2.14%; in assay [2], 2.64%. For the same compound, the viability increase in assay [3] was -1.73%. The results for the viability in assay [4] and in assay [5] were 100% and 93.4%, respectively. Besides, in assay [6], the inhibition is 2.51%. Also, the RAM network inhibition in assay [7] is 6.45%.

On to `Cc1csc(C(C#N)C(=O)c2cc3ccccc3o2)n1` (stereo not drawn), for which the growth inhibition in assay [1] was -21.6%; in assay [2] it was -8.8%. Further, the viability increase in assay [3] is -0.75%. Further, the viability in assay [4] is 93.7%; in assay [5], 85.3%. The inhibition in assay [6] was 2.67%. The RAM network inhibition in assay [7] is 0.32%.

Regarding `COc1cc(C2C(C(=O)Nc3ccc(F)cc3)=C(C)Nc3nc(CCCO)nn32)cc(OC)c1OC` (stereo not drawn), the growth inhibition was -2.56% in assay [1] and -11.4% in assay [2]. Besides, the viability increase in assay [3] was -1.09%. The values for the viability in assay [4] and in assay [5] were 105% and 92.7%, respectively. The inhibition in assay [6] was 2.58%. Besides, the RAM network inhibition in assay [7] was 1.42%.

With `Cc1cc(NC(=O)CSc2c3c(nc4ccccc24)CCC3)no1`, the growth inhibition in assay [1] was -4.17%; in assay [2], 5.52%. The viability increase in assay [3] was -6.01%. Further, the viability in assay [4] was 78.1%; in assay [5], 74.6%. Besides, the inhibition in assay [6] was 2.21%. For the same compound, in assay [7], the RAM network inhibition is 2.01%.

Turning to `COC(=O)CN1C(=O)C(O)(CC(=O)c2cccc(Br)c2)c2ccccc21` (stereo not drawn), the growth inhibition in assay [1] is -6.81%; in assay [2], -10.7%. Further, in assay [3], the viability increase was -4.39%. Also, the viability was 90.9% in assay [4] and 86.9% in assay [5]. In addition, in assay [6], the inhibition is 1.2%. For the same compound, the RAM network inhibition in assay [7] is 2.42%.

Consider `COC(=O)c1ccc(N=c2sc(C(=O)OC)cc(=O)n2C)cc1`, for which the values for the growth inhibition in assay [1] and in assay [2] were -4.13% and -3.27%, respectively. Further, the viability increase in assay [3] is -5.93%. The viability in assay [4] is 71.2%; in assay [5], 62.5%. Besides, in assay [6], the inhibition was 0.495%. Moreover, the RAM network inhibition in assay [7] was 3.85%.

Regarding `Cc1cccc(-n2ncc3c(NCCc4ccc(S(N)(=O)=O)cc4)ncnc32)c1`, the results for the growth inhibition in assay [1] and in assay [2] were 2.13% and 1.53%, respectively. For the same compound, in assay [3], the viability increase is -2.67%. Besides, the viability in assay [4] is 88.8%; in assay [5], 82%. Also, the inhibition in assay [6] is 1.27%. Further, the RAM network inhibition in assay [7] was 4.84%.

On to `Cn1cc(S(=O)(=O)N2CCN(Cc3ccccc3)CC2)c(=O)n(C)c1=O`, for which the values for the growth inhibition in assay [1] and in assay [2] were -11.9% and -10.5%, respectively. The viability increase in assay [3] was -0.5%. In addition, the viability in assay [4] was 95.2%; in assay [5], 95.5%. The inhibition in assay [6] is 0.755%. Further, the RAM network inhibition in assay [7] was -0.22%.

Regarding `CCOC(=O)CSc1nnc(CSc2nc(N)c3c(C)c(C)sc3n2)n1-c1ccccc1`, the results for the growth inhibition in assay [1] and in assay [2] were 14.1% and 53.5% (active), respectively. The viability increase in assay [3] is -2.13%. For the same compound, the viability was 94.8% in assay [4] and 96.2% in assay [5]. For the same compound, the inhibition in assay [6] was 0.985%. Further, the RAM network inhibition in assay [7] is 5.21%.

With `CCOC(=O)N1CCC(N2C(=O)c3ccccc3C2Nc2cc(OC)c(OC)c(OC)c2)CC1` (stereo not drawn), the results for the growth inhibition in assay [1] and in assay [2] were 6.9% and 8.61%, respectively. Besides, the viability increase in assay [3] is -4.12%. Also, the viability in assay [4] is 92.2%; in assay [5], 79.2%. The inhibition in assay [6] is 0.24%. Moreover, the RAM network inhibition in assay [7] is 0.78%.

With `O=C(Cc1c(C(=O)O)[nH]c2ccccc12)NC1CCN(Cc2ccccc2)CC1`, the growth inhibition in assay [1] was -9.14%; in assay [2], -14.9%. In addition, the viability increase in assay [3] was 0.24%. Further, the results for the viability in assay [4] and in assay [5] were 102% and 99.8%, respectively. Also, the inhibition in assay [6] is 1.6%. Also, in assay [7], the RAM network inhibition was -1.14%.

With `CN1CCN(c2cc(=O)n(-c3ccc(Cl)cc3)c(=O)[nH]2)CC1`, the growth inhibition in assay [1] was -1.55%; in assay [2] it was -1.23%. Further, in assay [3], the viability increase is 0.27%. Moreover, the figures for the viability in assay [4] and in assay [5] were 108% and 102%, respectively. Also, the inhibition in assay [6] was 0.42%. Besides, the RAM network inhibition in assay [7] is 2.42%.

Regarding `CC1CN(S(=O)(=O)c2ccc(C(=O)Nc3nnc(-c4ccc5c(c4)CCCC5)o3)cc2)CC(C)O1` (stereo not drawn), the growth inhibition in assay [1] is -19.1%; in assay [2], 1.69%. Further, the viability increase in assay [3] was -5.17%. Besides, the viability in assay [4] is 21.1% (active); in assay [5], 19.7% (active). Also, in assay [6], the inhibition is 1.67%. In addition, the RAM network inhibition in assay [7] was 5.1%.

As for `C=CCOC(=O)C1=C(C)N(C)C(=O)NC1c1cc2c(cc1Br)OCO2` (stereo not drawn), the growth inhibition in assay [1] is 0.155%; in assay [2], -0.035%. Besides, the viability increase in assay [3] was -1.27%. Besides, the viability is 88.1% in assay [4] and 91.8% in assay [5]. For the same compound, the inhibition in assay [6] is 1.38%. The RAM network inhibition in assay [7] is 5.32%.

For `Cc1ccc(C(=O)N2CCN(c3ccccc3)CC2)cc1C`, the results for the growth inhibition in assay [1] and in assay [2] were 3.37% and 8.08%, respectively. For the same compound, in assay [3], the viability increase was 0.84%. Besides, the viability in assay [4] was 101%; in assay [5] it was 97.7%. Besides, the inhibition in assay [6] was 0.13%. The RAM network inhibition in assay [7] is 2.03%.

Regarding `O=S(=O)(NC1CCCCC1)c1ccc(Br)cc1`, the growth inhibition in assay [1] was 2.22%; in assay [2], 1.47%. For the same compound, the viability increase in assay [3] is -2.36%. The viability in assay [4] was 89.3%; in assay [5], 89.8%. The inhibition in assay [6] was 0.065%. In addition, in assay [7], the RAM network inhibition is 2.96%.

`Cc1cc(Oc2ccccc2)nc2ccc(O)cc12`: the growth inhibition in assay [1] is -1.63%; in assay [2], 3.26%. Further, the viability increase in assay [3] is -5.89%. In addition, the viability in assay [4] was 89.9%; in assay [5] it was 80.2%. Further, the inhibition in assay [6] is 1.14%. For the same compound, in assay [7], the RAM network inhibition is -0.04%.

For `CCOC(=O)C1CCN(C(=O)CN(c2ccc(OC)cc2)S(=O)(=O)c2c(C)noc2C)CC1`, the results for the growth inhibition in assay [1] and in assay [2] were -7.19% and -5.5%, respectively. For the same compound, the viability increase in assay [3] was -2.59%. The figures for the viability in assay [4] and in assay [5] were 98.5% and 96.7%, respectively. Also, in assay [6], the inhibition was 2.41%. Further, in assay [7], the RAM network inhibition was 3.41%.

With `CC(C)n1c(SCc2ccccc2F)nc2c1c(=O)n(C)c(=O)n2C`, the growth inhibition in assay [1] is -11.3%; in assay [2] it was -1.82%. Moreover, the viability increase in assay [3] is -1.77%. In addition, the viability is 82.7% in assay [4] and 76.5% in assay [5]. Further, in assay [6], the inhibition is 1.15%. Also, in assay [7], the RAM network inhibition was 5.87%.

Values taken from PubChem BioAssay.
